Test results published in ChEMBL document CHEMBL4028904, “Discovery of a Novel Series of Tankyrase Inhibitors by a Hybridization Approach” (J Med Chem, 2017).
In brackets after ≈: the same amount, converted by molar mass.

Experiments:
[1] = Oral bioavailability in Sprague-Dawley rat at 14 mg/kg measured up to 24 hrs postdose; format: ADME, organism-based; settings: in vivo
[2] = Inhibition of CYP1A in human liver microsomes using ethoxyresorufin as substrate after 30 mins by LC-MS/MS analysis; format: ADME
P388 [3] = assay: Antitumor activity against mouse P388 cells allografted in immunocompetent BDF1 mouse assessed as tumor growth inhibition at 30 mg/kg, po administered qd for 10 days measured on day 12 post last dose; format: functional; settings: read-out: TGI
Procedure, shortened: (§1)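 Immunocompetent BDF1 (DBA2 × C57Bl6j) mice were implanted with p388 cells and randomized after 2 days into vehicle (1% starch, n = 6) and two treatment groups (n = 5 each). Dosing was oral, once daily, for 10 days. Tumor size was measured by caliper at the end. Values are tumor size reduction relative to vehicle control.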

Liver = assay: Intrinsic clearance in human liver microsomes at 3 uM incubated up to 45 mins in presence of NADPH by LC-MS/MS analysis; format: ADME, microsome; settings: 0.75 h
COLO 320DM [4] = assay: Antitumor activity against human COLO320DM cells xenografted in nude Balb/c mouse assessed as tumor growth inhibition at 30 mg/kg, po administered qd for 10 days measured on days 12, 17 and 21 post last dose; format: functional; settings: 240 h, read-out: TGI
Procedure, shortened: (§2)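 Tumor-bearing mice were randomized 2 days after inoculation into four groups: vehicle (1% starch, n = 4) and 15, 30 or 60 mg/kg (n = 5 each). Dosing was oral, once daily, for 10 days. Tumor size was measured by caliper on days 12, 17 and 21. Values are tumor volume reduction relative to vehicle-treated controls.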

[5] = molecular target: Poly [ADP-ribose] polymerase 2 (Homo sapiens, UniProt Q9UGN5); assay: Inhibition of human GST-tagged PARP2 (2 to 583 residues) expressed in baculovirus infected Sf9 cell expression system using NAD+ as substrate after 4 hrs by fluorescence assay
[6] = Cmax in ICR mouse at 5 mg/kg, po measured up to 24 hrs postdose; format: ADME, organism-based; parameters: dose 5 mg/kg, route oral; settings: in vivo
P388 [7] = assay: Antitumor activity against mouse P388 cells allografted in immunocompetent BDF1 mouse assessed as tumor growth inhibition at 15 mg/kg, po administered qd for 10 days measured on day 12 post last dose; format: functional; settings: read-out: TGI; procedure, shortened: as §1
[8] = molecular target: Protein mono-ADP-ribosyltransferase PARP16 (Homo sapiens, UniProt Q8N5Y8); assay: Inhibition of human PARP16 using NAD+ as substrate by fluorescence assay
Canis familiaris = assay: Clearance in Beagle dog at 7 mg/kg, po measured up to 24 hrs postdose; format: ADME, organism-based, Canis lupus familiaris; settings: in vivo
[9] = molecular target: Protein mono-ADP-ribosyltransferase PARP10 (Homo sapiens, UniProt Q53GL7); assay: Inhibition of human PARP10 using NAD+ as substrate by fluorescence assay
Cytochrome P450 2D6 = Cytochrome P450 2D6 (Homo sapiens, UniProt P10635); assay: Inhibition of CYP2D6 in human liver microsomes using dextromethorphan as substrate after 30 mins by LC-MS/MS analysis; format: ADME
[10] = molecular target: Serine/threonine-protein kinase 16 (Homo sapiens) (UniProt O75716); assay: Inhibition of TSF1 (unknown origin) at 10 uM after 60 mins in presence of [gamma-33P]-ATP by microplate scintillation counting
Procedure, shortened: (§3)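 A panel of 320 wild-type protein kinases was screened with the compound at 10 μM. Activity is reported as percent inhibition.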

[11] = Oral bioavailability in ICR mouse at 5 mg/kg measured up to 24 hrs postdose; format: ADME, organism-based; settings: in vivo
[12] = AUC (0 to t) in Beagle dog at 7 mg/kg, po measured up to 24 hrs postdose; format: ADME, organism-based, Canis lupus familiaris; parameters: time < 24 hr, dose 7 mg/kg, route oral; settings: in vivo
[13] = Kinetic solubility of the compound in PBS buffer at pH 7.4 at 25 degC after 2 hrs; format: physicochemical; settings: read-out: Kinetic_solubility
[14] = Oral bioavailability in Beagle dog at 7 mg/kg measured up to 24 hrs postdose; format: ADME, organism-based, Canis lupus familiaris; settings: in vivo
[15] = Drug excretion in Sprague-Dawley rat feces at 7 mg/kg, iv or 14 mg/kg, po measured up to 24 hrs by LC-MS/MS; format: ADME, organism-based; settings: in vivo
[16] = molecular target: Protein mono-ADP-ribosyltransferase PARP15 (Homo sapiens, UniProt Q460N3); assay: Inhibition of human PARP15 using NAD+ as substrate by fluorescence assay
Mus musculus [17] = assay: Toxicity in immunodeficient nude Balb/c mouse xenografted with human COLO320DM cells assessed as body weight change at 15 to 60 mg/kg, po administered qd for 10 days measured on days 12, 17 and 21 post last dose; settings: in vivo, 240 h
[18] = AUC (0 to t) in Sprague-Dawley rat at 14 mg/kg, po measured up to 24 hrs postdose; format: ADME, organism-based; parameters: time < 24 hr, dose 14 mg/kg, route oral; settings: in vivo
COLO 320DM [19] = assay: Antitumor activity against human COLO320DM cells xenografted in nude Balb/c mouse assessed as tumor growth inhibition at 60 mg/kg, po administered qd for 10 days measured on days 12, 17 and 21 post last dose; format: functional; settings: 240 h, read-out: TGI; procedure, shortened: as §2
[20] = molecular target: cGMP-dependent protein kinase 1 (Homo sapiens) (UniProt Q13976); assay: Inhibition of PRKG1 (unknown origin) at 10 uM after 60 mins in presence of [gamma-33P]-ATP by microplate scintillation counting; procedure, shortened: as §3
[21] = Terminal half life in ICR mouse at 5 mg/kg, po measured up to 24 hrs postdose; format: ADME, organism-based; settings: in vivo, read-out: beta t1/2 (converted)
[22] = molecular target: Protein mono-ADP-ribosyltransferase PARP3 (Homo sapiens, UniProt Q9Y6F1); assay: Inhibition of human PARP3 using NAD+ as substrate by fluorescence assay
[23] = Cmax in Beagle dog at 7 mg/kg, po measured up to 24 hrs postdose; format: ADME, organism-based, Canis lupus familiaris; parameters: dose 7 mg/kg, route oral; settings: in vivo
[24] = molecular target: Protein mono-ADP-ribosyltransferase PARP14 (Homo sapiens, UniProt Q460N5); assay: Inhibition of human PARP14 using NAD+ as substrate by fluorescence assay
Mus musculus [25] = assay: Clearance in ICR mouse at 5 mg/kg, po measured up to 24 hrs; format: ADME, organism-based; settings: in vivo
Mus musculus [26] = assay: Toxicity in immunocompetent BDF1 mouse allografted with mouse P388 cells assessed as animal discomfort at 15 to 30 mg/kg, po administered qd for 10 days measured on day 12 post last dose; format: organism-based; settings: in vivo, 240 h
COLO 320DM [27] = assay: Antitumor activity against human COLO320DM cells xenografted in nude Balb/c mouse assessed as tumor growth inhibition at 15 mg/kg, po administered qd for 10 days measured on days 12, 17 and 21 post last dose; format: functional; settings: 240 h, read-out: TGI; procedure, shortened: as §2
[28] = molecular target: Poly [ADP-ribose] polymerase 1 (Homo sapiens, UniProt P09874); assay: Inhibition of recombinant human PARP1 expressed in Escherichia coli using NAD+ as substrate after 10 mins by fluorescence assay
[29] = Drug excretion in Sprague-Dawley rat urine at 7 mg/kg, iv or 14 mg/kg, po measured up to 24 hrs by LC-MS/MS; format: ADME, organism-based; settings: in vivo
[30] = molecular target: Protein mono-ADP-ribosyltransferase PARP12 (Homo sapiens, UniProt Q9H0J9); assay: Inhibition of human PARP12 using NAD+ as substrate by fluorescence assay
[31] = AUC (0 to t) in ICR mouse at 5 mg/kg, po measured up to 24 hrs postdose; format: ADME, organism-based; parameters: time < 24 hr, dose 5 mg/kg, route oral; settings: in vivo
Mus musculus [32] = assay: Toxicity in immunodeficient nude Balb/c mouse xenografted with human COLO320DM cells assessed as animal discomfort at 15 to 60 mg/kg, po administered qd for 10 days measured on days 12, 17 and 21 post last dose; settings: in vivo, 240 h
[33] = molecular target: Protein mono-ADP-ribosyltransferase PARP4 (Homo sapiens, UniProt Q9UKK3); assay: Inhibition of human PARP4 using NAD+ as substrate by fluorescence assay
[34] = molecular target: Dual specificity protein kinase CLK2 (Homo sapiens) (UniProt P49760); assay: Inhibition of CLK2 (unknown origin) at 10 uM after 60 mins in presence of [gamma-33P]-ATP by microplate scintillation counting; procedure, shortened: as §3
[35] = molecular target: Maternal embryonic leucine zipper kinase (Homo sapiens) (UniProt Q14680); assay: Inhibition of MELK (unknown origin) at 10 uM after 60 mins in presence of [gamma-33P]-ATP by microplate scintillation counting; procedure, shortened: as §3
[36] = Apparent permeability across apical to basolateral side in MDCK cells expressing human MDR1 at 10 uM after 2 hrs by LC/MS/MS analysis; format: ADME, cell-based, Canis lupus familiaris; settings: dog
[37] = Apparent permeability across basolateral to apical side in MDCK cells expressing human MDR1 at 10 uM after 2 hrs by LC/MS/MS analysis; format: ADME, cell-based, Canis lupus familiaris; settings: dog
Mus musculus [38] = assay: Toxicity in immunocompetent BDF1 mouse allografted with mouse P388 cells assessed as body weight change at 15 to 30 mg/kg, po administered qd for 10 days measured on day 12 post last dose; format: organism-based; settings: in vivo, 240 h
[39] = Terminal half life in Beagle dog at 7 mg/kg, po measured up to 24 hrs postdose; format: ADME, organism-based, Canis lupus familiaris; settings: in vivo, read-out: beta t1/2 (converted)
[40] = Intrinsic clearance in human hepatocytes assessed per million cells at 3 uM measured up to 120 mins by LC-MS/MS analysis; format: ADME, cell-based, Hepatocyte; settings: read-out: CLH
[41] = Cmax in Sprague-Dawley rat at 14 mg/kg, po measured up to 24 hrs postdose; format: ADME, organism-based; parameters: dose 14 mg/kg, route oral; settings: in vivo
Cytochrome P450 2C9 = Cytochrome P450 2C9 (Homo sapiens, UniProt P11712); assay: Inhibition of CYP2C9 in human liver microsomes using tolbutamide as substrate after 30 mins by LC-MS/MS analysis; format: ADME
Cytochrome P450 3A4 = Cytochrome P450 3A4 (Homo sapiens, UniProt P08684); assay: Inhibition of CYP3A4 in human liver microsomes using midazolam as substrate after 30 mins by LC-MS/MS analysis; format: ADME
Cytochrome P450 2C19 = Cytochrome P450 2C19 (Homo sapiens, UniProt P33261); assay: Inhibition of CYP2C19 in human liver microsomes using mephenytoin as substrate after 30 mins by LC-MS/MS analysis; format: ADME
Chain of Cytochrome P450 2C19 (P33261 whole entry): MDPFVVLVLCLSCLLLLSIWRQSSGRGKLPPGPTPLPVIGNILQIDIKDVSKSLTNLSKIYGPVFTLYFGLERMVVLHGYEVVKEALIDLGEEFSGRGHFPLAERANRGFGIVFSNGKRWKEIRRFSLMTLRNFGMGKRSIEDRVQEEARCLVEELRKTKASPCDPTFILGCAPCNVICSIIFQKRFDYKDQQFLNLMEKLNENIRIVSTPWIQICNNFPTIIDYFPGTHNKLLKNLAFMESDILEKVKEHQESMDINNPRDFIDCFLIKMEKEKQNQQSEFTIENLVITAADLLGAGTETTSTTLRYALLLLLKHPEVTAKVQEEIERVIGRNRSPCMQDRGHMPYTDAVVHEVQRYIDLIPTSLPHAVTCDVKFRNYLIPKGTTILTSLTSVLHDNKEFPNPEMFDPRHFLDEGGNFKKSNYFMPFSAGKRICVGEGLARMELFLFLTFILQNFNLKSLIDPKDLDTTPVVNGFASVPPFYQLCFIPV

Chain of Poly [ADP-ribose] polymerase 2 (Q9UGN5 whole entry, the tested form may be a part): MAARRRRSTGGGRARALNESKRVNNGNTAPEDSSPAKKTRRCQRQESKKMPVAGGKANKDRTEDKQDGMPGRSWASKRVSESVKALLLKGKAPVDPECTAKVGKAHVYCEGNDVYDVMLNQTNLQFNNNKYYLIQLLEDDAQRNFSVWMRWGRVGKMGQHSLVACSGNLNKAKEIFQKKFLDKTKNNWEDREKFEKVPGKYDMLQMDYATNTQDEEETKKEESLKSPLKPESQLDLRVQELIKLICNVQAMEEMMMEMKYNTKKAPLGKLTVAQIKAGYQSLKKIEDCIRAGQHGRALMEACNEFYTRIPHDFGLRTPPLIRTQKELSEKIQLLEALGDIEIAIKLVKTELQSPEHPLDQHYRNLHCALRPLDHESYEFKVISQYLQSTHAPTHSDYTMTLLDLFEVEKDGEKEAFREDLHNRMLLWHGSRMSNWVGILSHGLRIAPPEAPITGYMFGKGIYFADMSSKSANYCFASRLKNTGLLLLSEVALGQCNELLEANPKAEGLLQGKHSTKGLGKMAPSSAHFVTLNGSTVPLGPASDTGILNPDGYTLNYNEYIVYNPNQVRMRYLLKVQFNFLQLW
Chain of Cytochrome P450 2D6 (P10635 whole entry): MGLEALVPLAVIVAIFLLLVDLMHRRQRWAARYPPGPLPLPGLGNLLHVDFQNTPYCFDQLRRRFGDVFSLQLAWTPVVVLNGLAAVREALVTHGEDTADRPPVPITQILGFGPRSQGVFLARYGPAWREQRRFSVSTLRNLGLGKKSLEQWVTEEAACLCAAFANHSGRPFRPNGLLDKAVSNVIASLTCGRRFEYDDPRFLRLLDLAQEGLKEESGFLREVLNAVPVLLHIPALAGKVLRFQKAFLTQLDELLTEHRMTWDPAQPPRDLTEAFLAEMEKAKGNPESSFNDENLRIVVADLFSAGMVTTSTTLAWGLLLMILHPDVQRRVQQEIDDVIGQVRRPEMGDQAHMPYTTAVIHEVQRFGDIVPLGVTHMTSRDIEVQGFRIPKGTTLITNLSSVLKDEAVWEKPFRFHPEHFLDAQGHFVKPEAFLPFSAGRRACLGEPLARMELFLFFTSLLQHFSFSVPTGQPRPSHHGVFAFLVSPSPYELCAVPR
Chain of Maternal embryonic leucine zipper kinase (Homo sapiens) (Q14680 whole entry, looked up): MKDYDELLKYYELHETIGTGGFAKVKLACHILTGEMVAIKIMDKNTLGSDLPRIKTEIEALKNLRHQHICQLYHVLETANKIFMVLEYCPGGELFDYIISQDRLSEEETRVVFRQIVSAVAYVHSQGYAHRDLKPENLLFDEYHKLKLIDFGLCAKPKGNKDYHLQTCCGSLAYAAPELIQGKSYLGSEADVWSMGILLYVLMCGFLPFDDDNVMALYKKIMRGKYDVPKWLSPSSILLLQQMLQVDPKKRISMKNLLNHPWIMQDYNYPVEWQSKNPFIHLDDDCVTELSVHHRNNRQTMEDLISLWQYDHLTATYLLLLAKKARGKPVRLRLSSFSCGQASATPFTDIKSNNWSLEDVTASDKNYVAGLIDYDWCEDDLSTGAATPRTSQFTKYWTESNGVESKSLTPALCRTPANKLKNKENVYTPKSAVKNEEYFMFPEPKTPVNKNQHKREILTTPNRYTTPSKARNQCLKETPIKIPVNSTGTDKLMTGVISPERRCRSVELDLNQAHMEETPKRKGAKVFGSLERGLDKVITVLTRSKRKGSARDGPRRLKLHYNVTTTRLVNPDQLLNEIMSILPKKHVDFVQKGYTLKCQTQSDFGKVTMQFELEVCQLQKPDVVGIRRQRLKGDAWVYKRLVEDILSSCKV
Chain of Protein mono-ADP-ribosyltransferase PARP12 (Q9H0J9 whole entry): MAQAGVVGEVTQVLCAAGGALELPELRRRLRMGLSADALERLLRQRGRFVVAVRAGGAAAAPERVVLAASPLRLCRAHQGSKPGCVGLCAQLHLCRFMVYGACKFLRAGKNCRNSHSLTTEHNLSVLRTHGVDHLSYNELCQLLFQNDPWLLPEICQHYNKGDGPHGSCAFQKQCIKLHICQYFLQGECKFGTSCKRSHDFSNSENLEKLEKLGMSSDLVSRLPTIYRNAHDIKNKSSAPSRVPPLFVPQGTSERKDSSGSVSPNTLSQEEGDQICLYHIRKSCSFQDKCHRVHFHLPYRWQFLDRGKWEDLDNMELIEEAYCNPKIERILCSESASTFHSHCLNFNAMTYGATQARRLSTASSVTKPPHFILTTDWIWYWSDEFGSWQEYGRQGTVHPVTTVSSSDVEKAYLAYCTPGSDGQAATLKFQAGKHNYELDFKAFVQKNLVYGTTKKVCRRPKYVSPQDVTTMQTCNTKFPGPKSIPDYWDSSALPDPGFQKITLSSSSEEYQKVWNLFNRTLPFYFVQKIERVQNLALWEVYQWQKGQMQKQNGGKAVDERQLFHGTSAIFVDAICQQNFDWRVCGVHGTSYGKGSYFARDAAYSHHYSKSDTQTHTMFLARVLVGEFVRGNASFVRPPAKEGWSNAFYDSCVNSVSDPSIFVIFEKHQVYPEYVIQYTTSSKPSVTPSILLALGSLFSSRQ
Chain of cGMP-dependent protein kinase 1 (Homo sapiens) (Q13976 whole entry): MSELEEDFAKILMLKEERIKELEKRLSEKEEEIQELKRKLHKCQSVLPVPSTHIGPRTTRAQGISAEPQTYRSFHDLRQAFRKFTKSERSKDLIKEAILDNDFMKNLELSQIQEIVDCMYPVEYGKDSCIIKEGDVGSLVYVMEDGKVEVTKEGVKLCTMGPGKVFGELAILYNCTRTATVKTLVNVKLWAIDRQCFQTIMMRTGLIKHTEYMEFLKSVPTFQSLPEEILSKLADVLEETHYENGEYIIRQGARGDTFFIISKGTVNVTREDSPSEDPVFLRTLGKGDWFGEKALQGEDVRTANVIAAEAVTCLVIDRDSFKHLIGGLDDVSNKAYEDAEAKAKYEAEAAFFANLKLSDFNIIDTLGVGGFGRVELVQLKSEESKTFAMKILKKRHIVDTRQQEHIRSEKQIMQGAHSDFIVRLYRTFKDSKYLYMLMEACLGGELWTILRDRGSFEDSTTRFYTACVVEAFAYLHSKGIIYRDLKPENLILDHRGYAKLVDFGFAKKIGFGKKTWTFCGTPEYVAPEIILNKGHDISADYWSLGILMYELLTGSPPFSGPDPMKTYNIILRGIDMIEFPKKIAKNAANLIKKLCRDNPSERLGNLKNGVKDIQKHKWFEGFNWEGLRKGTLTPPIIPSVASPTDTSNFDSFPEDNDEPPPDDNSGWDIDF
Chain of Cytochrome P450 2C9 (P11712 whole entry): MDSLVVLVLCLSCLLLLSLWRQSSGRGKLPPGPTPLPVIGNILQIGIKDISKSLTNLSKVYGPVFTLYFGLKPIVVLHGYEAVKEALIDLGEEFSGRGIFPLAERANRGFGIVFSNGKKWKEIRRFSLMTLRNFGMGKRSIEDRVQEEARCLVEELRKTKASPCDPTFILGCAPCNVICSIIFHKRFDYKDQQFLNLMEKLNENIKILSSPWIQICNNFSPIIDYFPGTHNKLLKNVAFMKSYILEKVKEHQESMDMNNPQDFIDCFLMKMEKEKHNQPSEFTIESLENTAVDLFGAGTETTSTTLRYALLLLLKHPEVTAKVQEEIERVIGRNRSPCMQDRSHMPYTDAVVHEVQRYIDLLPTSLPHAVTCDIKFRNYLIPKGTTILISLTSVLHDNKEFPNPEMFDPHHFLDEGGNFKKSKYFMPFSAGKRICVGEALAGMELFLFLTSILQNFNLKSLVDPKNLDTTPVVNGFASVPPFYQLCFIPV
Chain of Dual specificity protein kinase CLK2 (Homo sapiens) (P49760 whole entry, looked up): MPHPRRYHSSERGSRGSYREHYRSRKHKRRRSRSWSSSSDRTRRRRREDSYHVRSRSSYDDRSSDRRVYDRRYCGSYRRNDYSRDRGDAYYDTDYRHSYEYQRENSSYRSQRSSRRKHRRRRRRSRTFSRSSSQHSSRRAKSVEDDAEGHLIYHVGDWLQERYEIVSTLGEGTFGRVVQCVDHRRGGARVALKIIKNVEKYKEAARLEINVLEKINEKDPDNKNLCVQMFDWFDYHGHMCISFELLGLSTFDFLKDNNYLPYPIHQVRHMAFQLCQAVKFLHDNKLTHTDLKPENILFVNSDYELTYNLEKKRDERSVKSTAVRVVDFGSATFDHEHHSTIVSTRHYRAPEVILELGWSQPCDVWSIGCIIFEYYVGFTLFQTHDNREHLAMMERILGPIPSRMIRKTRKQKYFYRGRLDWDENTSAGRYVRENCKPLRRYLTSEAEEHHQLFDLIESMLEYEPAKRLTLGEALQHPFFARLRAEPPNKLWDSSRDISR
Chain of Protein mono-ADP-ribosyltransferase PARP16 (Q8N5Y8 whole entry): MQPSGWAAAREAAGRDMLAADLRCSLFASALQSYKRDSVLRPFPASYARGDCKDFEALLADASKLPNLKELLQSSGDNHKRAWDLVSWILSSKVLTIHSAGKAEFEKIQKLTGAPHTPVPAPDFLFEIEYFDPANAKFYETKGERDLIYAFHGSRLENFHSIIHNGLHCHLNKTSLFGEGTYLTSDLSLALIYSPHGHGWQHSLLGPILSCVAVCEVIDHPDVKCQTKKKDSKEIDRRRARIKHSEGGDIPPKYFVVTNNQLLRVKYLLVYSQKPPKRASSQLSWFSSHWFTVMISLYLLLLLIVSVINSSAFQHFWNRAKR

bioavailability [1]: 35% | IC50 [2]: > 25 µM | CLH (Liver): 14.8 µL/min/mg | IC50 [5]: > 100 µM | Cmax [6]: 124 ng/mL | IC50 [8]: > 10 µM | clearance (Canis familiaris): 0.14 L/h/kg | IC50 [9]: > 10 µM | IC50 (Cytochrome P450 2D6): > 25 µM | inhibition [10]: 52% | bioavailability [11]: 47% | AUC(0-t) at 24 h [12]: 27100 ng·h/mL | solubility kinetic at 2 h [13]: 31.2 µM (≈ 14.6 µg/mL) | bioavailability [14]: 91% | Drug excretion [15]: Metabolite_Notdetected | IC50 [16]: > 10 µM | AUC(0-t) at 24 h [18]: 2760 ng·h/mL | inhibition [20]: 66% | half-life [21]: 90 min | IC50 [22]: > 100 µM | Cmax [23]: 5850 ng/mL | IC50 [24]: > 10 µM | clearance (Mus musculus [25]): 34 L/h/kg | IC50 [28]: > 100 µM | Drug excretion [29]: Metabolite_Notdetected | IC50 [30]: > 10 µM | AUC(0-t) at 24 h [31]: 145 ng·h/mL | IC50 [33]: > 100 µM | inhibition [34]: 73% | inhibition [35]: 70% | Papp [36]: 5.3 ×10⁻⁷ cm/s | Papp [37]: 28.2 ×10⁻⁷ cm/s | half-life [39]: 282 min | hepatocyte CLint at 3 µM [40]: 6.44 µL/min/1e6 cells | Cmax [41]: 843 ng/mL | IC50 (Cytochrome P450 2C9): 11.9 µM | IC50 (Cytochrome P450 3A4): 1300 nM | IC50 (Cytochrome P450 2C19): > 25 µM
SMILES: N#Cc1ccc2c(c1)[nH]c(=O)n2[C@H]1C[C@H](c2nnc(-c3ccncn3)n2-c2ccccc2Cl)C1
inhibition in vivo at 30 mg/kg (P388 [3]): 57% | inhibition in vivo at 30 mg/kg (COLO 320DM [4]): 63% | inhibition in vivo at 15 mg/kg (P388 [7]): 32% | Activity (Mus musculus [17]): Non-Toxic | inhibition in vivo at 60 mg/kg (COLO 320DM [19]): 63% | Activity (Mus musculus [26]): Non-Toxic | inhibition in vivo at 15 mg/kg (COLO 320DM [27]): 53% | Activity (Mus musculus [32]): Non-Toxic | Activity (Mus musculus [38]): Non-Toxic
